According to ChEMBL document CHEMBL1157319, “Altenuene derivatives from an unidentified freshwater fungus in the family Tubeufiaceae” (2006):
Calls of active or inactive are those of the source. No cut-off for these calls is given here.

Tests used:
Bacillus subtilis = assay: Antibacterial activity against Bacillus subtilis ATCC 6051 at 100 ug/disk by disk diffusion method; format: functional; conditions: for zone of inhibition at 100 µg/disc: read-out: IZ
Outline: (§1)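 Paper disks each loaded with 100 µg of test material; gentamicin sulfate at 25 µg/disk served as the positive standard. Read-out was the diameter of the inhibition zone in mm. The same panel also included Escherichia coli ATCC 25922.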

Aspergillus flavus = assay: Antifungal activity against Aspergillus flavus NRRL 6541 at 200 ug/disk by disk diffusion method; format: functional, organism-based
Staphylococcus aureus = assay: Antibacterial activity against Staphylococcus aureus ATCC 29213 at 100 ug/disk by disk diffusion method; format: functional; conditions: for zone of inhibition at 100 µg/disc: read-out: IZ; outline: as §1
Candida albicans = assay: Antifungal activity against Candida albicans ATCC 14053 at 200 ug/disk by disk diffusion method; format: functional, organism-based
Fusarium verticillioides = assay: Antifungal activity against Fusarium verticillioides NRRL 25457 at 200 ug/disk by disk diffusion method; format: functional, organism-based

For `COc1cc(O)c2c(c1)C1=C[C@@H](O)[C@@H](O)C[C@]1(C)OC2=O`, the Activity (Bacillus subtilis) was “inactive”.
With `COc1cc(O)c2c(c1)[C@H]1C[C@H](O)[C@@H](O)C[C@]1(C)OC2=O` the Activity (Aspergillus flavus) was “inactive”, the Activity (Staphylococcus aureus) was “inactive” and the Activity (Bacillus subtilis) was “inactive”. For the same compound, the Activity (Candida albicans) was “inactive” and the Activity (Fusarium verticillioides) was “inactive”.
`COc1cc(O)c2c(c1)C1=C[C@H](O)[C@@H](O)C[C@]1(C)OC2=O` [ALTENUENE] gave a zone of inhibition at 100 µg/disc (Staphylococcus aureus) of 18 mm and a zone of inhibition at 100 µg/disc (Bacillus subtilis) of 20 mm.
With `COc1cc(O)c2c(c1)C1=CC(=O)[C@H](O)C[C@]1(C)OC2=O` [DEHYDROALTENUENE A] the Activity (Aspergillus flavus) was “inactive”, the zone of inhibition at 100 µg/disc (Bacillus subtilis) was 13 mm and the Activity (Candida albicans) was “inactive”. The Activity (Fusarium verticillioides) was “inactive”.
With `COc1cc(O)c2c(c1)C1=CC(=O)[C@@H](O)C[C@]1(C)OC2=O` [DEHYDROALTENUENE B] the Activity (Aspergillus flavus) was “inactive”, the zone of inhibition at 100 µg/disc (Staphylococcus aureus) was 14 mm and the zone of inhibition at 100 µg/disc (Bacillus subtilis) was 20 mm. The Activity (Candida albicans) was “inactive” and the Activity (Fusarium verticillioides) was “inactive”.
`COc1cc(O)c2c(c1)[C@H]1C[C@@H](O)[C@@H](O)C[C@]1(C)OC2=O` [DIHYDROALTENUENE A] was tested, and the Activity (Aspergillus flavus) was “inactive”, the zone of inhibition at 100 µg/disc (Staphylococcus aureus) was 14 mm and the zone of inhibition at 100 µg/disc (Bacillus subtilis) was 50 mm. The Activity (Candida albicans) was “inactive” and the Activity (Fusarium verticillioides) was “inactive”.
Work on `COc1cc(O)c2c(c1)C1=C[C@@H](O)[C@H](O)C[C@]1(C)OC2=O` [ISOALTENUENE] yielded a zone of inhibition at 100 µg/disc (Bacillus subtilis) of 30 mm.
